ChEMBL document CHEMBL1156920, “Structural analogues of schweinfurthin F: probing the steric, electronic, and hydrophobic properties of the D-ring substructure” (Bioorg Med Chem, 2010)

Experiments:
A498 = experiment: Growth inhibition of human A498 cells; type: functional
SF-539 = experiment: Growth inhibition of human SF539 cells; type: functional
HT-29 = experiment: Growth inhibition of human HT-29 cells; type: functional
HCT-15 = experiment: Growth inhibition of human HCT15 cells; type: functional
SK-OV-3 = experiment: Growth inhibition of human SKOV3 cells; type: functional
OVCAR-5 = experiment: Growth inhibition of human OVCAR5 cells; type: functional
SNB-75 = experiment: Growth inhibition of human SNB75 cells; type: functional
HOP-62 = experiment: Growth inhibition of human HOP62 cells; type: functional
HL-60(TB) = experiment: Growth inhibition of human HL-60(TB) cells; type: functional
MCF7 = experiment: Growth inhibition of human MCF7 cells; type: functional
A549 [1] = experiment: Growth inhibition of human A549 cells; type: functional
PC-3 = experiment: Growth inhibition of human PC3 cells; type: functional
OVCAR-3 = experiment: Growth inhibition of human OVCAR-3 cells; type: functional
NCI-H460 = experiment: Growth inhibition of human NCI-H460 cells; type: functional
SK-MEL-5 = experiment: Growth inhibition of human SK-MEL-5 cells; type: functional
SF-295 = experiment: Growth inhibition of human SF295 cells; type: functional
HCT-116 = experiment: Growth inhibition of human HCT116 cells; type: functional
A549 [2] = experiment: Cytotoxicity against human A549 cells after 44 hrs by MTT assay; type: functional, cell-based; conditions: A549, 44 h
Method in brief: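 SF-295 cells cultured in RPMI 1640 and A549 cells in F-12, each with 10% FBS, penicillin–streptomycin, amphotericin B and L-glutamine, at 37 °C in 5% CO2. Cells were grown to 60% confluency, then treated for 44 h. Medium was replaced with medium containing 0.06 mg/mL MTT (phenol red-free RPMI for SF-295) for 4 h. Acid/Triton/isopropanol stop solution was added, plates incubated overnight at 37 °C, OD read at 540 and 650 nm, and EC50 calculated.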

SR = experiment: Growth inhibition of human SR cells; type: functional
SK-MEL-2 = experiment: Growth inhibition of human SK-MEL-2 cells; type: functional
NCI-H522 = experiment: Growth inhibition of human NCI-H522 cells; type: functional
[3] = read-out: pLC50 (the source's name) (converted)

COc1cc(CCc2cc(O)c(C/C=C(\C)CC/C=C(\C)CO)c(O)c2)cc2c1O[C@]1(C)CC[C@@H](O)C(C)(C)[C@H]1C2
LC50 (A498): > 100 µM | TGI (A498; read-out: pTGI (converted)): 61.7 µM | GI50 (SF-539): 2.29 µM | LC50 (SF-539): 33.9 µM | TGI (SF-539; read-out: pTGI (converted)): 11.7 µM | GI50 (HT-29): 7.94 µM | LC50 (50% lethal concentration) (HT-29): 87.1 µM | TGI (HT-29; read-out: pTGI (converted)): 26.3 µM | GI50 (HCT-15): 5.01 µM | LC50 (HCT-15): > 100 µM | TGI (HCT-15; read-out: pTGI (converted)): 22.9 µM | GI50 (SK-OV-3): 8.51 µM | LC50 (SK-OV-3): > 100 µM | TGI (SK-OV-3; read-out: pTGI (converted)): 31.6 µM | GI50 (OVCAR-5): 20.9 µM | LC50 (lethal concentration, 50% cell kill) (OVCAR-5): > 100 µM | TGI (OVCAR-5; read-out: pTGI (converted)): 66.1 µM | GI50 (SNB-75): 1.7 µM | LC50 (SNB-75): > 100 µM | TGI (SNB-75; read-out: pTGI (converted)): 10.7 µM | GI50 (HOP-62): 10 µM | LC50 (HOP-62): 53.7 µM | TGI (HOP-62; read-out: pTGI (converted)): 22.9 µM | GI50 (HL-60(TB)): 3.02 µM | CC50 (HL-60(TB); [3]): 95.5 µM | TGI (HL-60(TB); read-out: pTGI (converted)): 12.6 µM | GI50 (MCF7): 2.95 µM | CC50 (MCF7; [3]): 53.7 µM | TGI (MCF7; read-out: pTGI (converted)): 12.9 µM | GI50 (A549 [1]): 4.9 µM | LC50 (50% lethal concentration) (A549 [1]): > 100 µM | TGI (A549 [1]; read-out: pTGI (converted)): 95.5 µM | GI50 (PC-3): 5.5 µM | CC50 (PC-3; [3]): > 100 µM | TGI (PC-3; read-out: pTGI (converted)): 77.6 µM | GI50 (OVCAR-3): 11.5 µM | LC50 (50% lethal concentration) (OVCAR-3): > 100 µM | TGI (OVCAR-3; read-out: pTGI (converted)): 33.1 µM | GI50 (NCI-H460): 3.31 µM | LC50 (NCI-H460): 38.9 µM | TGI (NCI-H460; read-out: pTGI (converted)): 10.7 µM | GI50 (SK-MEL-5): 3.39 µM | LC50 (SK-MEL-5): 33.1 µM | TGI (SK-MEL-5; read-out: pTGI (converted)): 11 µM | GI50 (SF-295): 2.51 µM | LC50 (SF-295): 45.7 µM | TGI (SF-295; read-out: pTGI (converted)): 10 µM | GI50 (HCT-116): 3.47 µM | CC50 (HCT-116; [3]): 40.7 µM | TGI (HCT-116; read-out: pTGI (converted)): 13.2 µM | EC50 (A549 [2]): > 10 µM | GI50 (SR): 2.09 µM | LC50 (SR): 66.1 µM | TGI (SR; read-out: pTGI (converted)): 7.59 µM | GI50 (SK-MEL-2): 3.89 µM | LC50 (SK-MEL-2): 75.9 µM | TGI (SK-MEL-2; read-out: pTGI (converted)): 17.4 µM | GI50 (NCI-H522): 5.25 µM | LC50 (50% lethal concentration) (NCI-H522): > 100 µM | TGI (NCI-H522; read-out: pTGI (converted)): 29.5 µM
